Test results from ChEMBL document CHEMBL4184228, “Reversed isoniazids: Design, synthesis and evaluation against Mycobacterium tuberculosis” (Bioorg Med Chem, 2018).
Converted amounts (≈) assume the structure as drawn.

Columns and labels:
[1] = test system: Mycobacterium tuberculosis; assay: Antimycobacterial activity against Mycobacterium bovis BCG; format: functional; settings: variant bovis BCG
[2] = test system: Mycobacterium tuberculosis; assay: Growth inhibition of Mycobacterium bovis BCG infected in PBMC assessed as decrease in [3H]-uridine incorporation at <= IC20 after 72 hrs by microbeta scintillation counting analysis; format: functional, variant bovis BCG
Procedure, shortened: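 PBMCs at 1.5x10^4/well; non-adherent cells are washed off after 24 h. Adherent monocytes are cultured 6 days, then infected with BCG at MOI 3 for 4 h and washed three times. Drugs are added at concentrations at or below the THP-1 IC20 for 72 h.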

Row | SMILES | MIC [1] [µM] | growth inhibition (GI) [2] [%]
1 | O=C(NNCCCN1CCC(N2c3ccccc3Sc3ccc(Cl)cc32)CC1)c1ccncc1 | 1 (≈ 0.494 µg/mL) | >90
2 | O=C(NNCCCN1c2ccccc2Sc2ccccc21)c1ccccc1 | 26.6 (≈ 9.99 µg/mL) | 40
3 | O=C(NNCCCN1c2ccccc2Sc2ccc(Cl)cc21)c1ccccc1 | 12.2 (≈ 5 µg/mL) | 40
4 | O=C(NNCCCN1c2ccccc2Sc2ccc(Cl)cc21)c1ccncc1 | 2.44 (≈ 1 µg/mL) | >90
5 | O=C(NNCCCN1c2ccccc2Sc2ccccc21)c1ccncc1 | 13.3 (≈ 5.01 µg/mL) | >90
6 | O=C(NNCCCN1c2ccccc2CCc2ccccc21)c1ccncc1 | 13.4 (≈ 5 µg/mL) | >90
7 | CN(C)CCCN1c2ccccc2Sc2ccc(Cl)cc21 [CHLORPROMAZINE] | 4 (≈ 1.28 µg/mL) | 40
8 | NNC(=O)c1ccncc1 [ISONIAZID] | 0.015 (≈ 0.00206 µg/mL) | >90
